Compound activity (PubChem)
HSF1 activator = increases HSF-1 driven luciferase reporter signal | AID 504408 | hit rate 1.7% among 300,000 | activation, % at 9 µM | NIH3T3-HGL HSF-1 luciferase reporter, MG132, 8 h; 100% = twice DMSO control signal;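 active means mean replicate activation of at least 50% with a set share of replicates each reaching 50%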;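 further: 0% = median of the neutral control wells and 100% = twice that signal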
PHOSPHO1 inh = PHOSPHO1 (human) inhibition | Q8TCT1 | recombinant PHOSPHO1, absorbance phosphatase assay | inhibition, % at 13.3 µM | hit rate 1.1% among 290,000 | AID 1565; in the data active means inhibition above about 60%
Target sequence (Q8TCT1 whole entry, looked up): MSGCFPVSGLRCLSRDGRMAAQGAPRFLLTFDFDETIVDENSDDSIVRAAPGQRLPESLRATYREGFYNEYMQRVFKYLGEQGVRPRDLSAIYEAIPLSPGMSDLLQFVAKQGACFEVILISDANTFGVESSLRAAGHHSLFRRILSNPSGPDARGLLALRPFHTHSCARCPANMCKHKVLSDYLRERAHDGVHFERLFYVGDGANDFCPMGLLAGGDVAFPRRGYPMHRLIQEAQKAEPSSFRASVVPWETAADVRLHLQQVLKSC
AI-2 QS modul = modulators of Vibrio harveyi AI-2 quorum sensing system; Vibrio harveyi JMH597 AI-2 luminescence/OD600 ratio, 9 h; active compounds read low; strain lacks LuxN and CqsS sensors; 0 = neutral-control median; activity change, % at 7.5 µM; hit rate 0.4% among 300,000; AID 2094; in the data active means activity change below about -75%, passing the limit was not always enough;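 further: luminescence divided by OD600 gain over 9 h not by final OD600 alone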
HSF1 inhib = HSF1 inhibition | activity change, negative = inhibition, % at 7.5 µM (by protocol) | NIH3T3-HGL HSE-luciferase, MG132-induced, luminescence 8 h; active compounds read low | AID 2098 | hit rate 0.77% among 300,000;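 active means more than half of replicate wells show activity change below -50%, luminescence cut by over half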;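 further: luciferase reports HSF-1 transcriptional activity via heat shock element; 0% = median of DMSO wells and -100% = zero luminescence signal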
core dimer inh = HCV core protein dimerization inhibition; hit rate 0.33% among 300,000; inhibition, % at 5 µM; AID 1899; TR-FRET GST/Flag-core106 dimerization, 1536-well;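 active means inhibition above the mean of all tested compounds plus 3 SD, set per screening campaign, cut at about 45% in these data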
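assay system = GST-tagged and Flag-tagged HCV core protein residues 1-106 | controls = unlabelled core106 and no-GST-core106 wells | incubation = compound-protein-antibody incubation 4 h at 22.5 °C | probe or stimulus = Eu donor and XL665 acceptor anti-tag antibodies | read-out = % inhibition based on acceptor/donor emission ratio | signal = TR-FRET 671 and 617 nm emission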
ALR H2O2 inh = inhibitors of human sulfhydryl oxidase ALR. P55789. purified ALR, DTT oxidation, H2O2 HRP-luminol luminescence. inhibition, % (no concentration beside the values). hit rate 3.8% among 290,000. AID 485317;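 active means mean replicate inhibition above about 79%, with every replicate also reaching it, limit read from the data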
Target sequence (P55789 whole entry, looked up): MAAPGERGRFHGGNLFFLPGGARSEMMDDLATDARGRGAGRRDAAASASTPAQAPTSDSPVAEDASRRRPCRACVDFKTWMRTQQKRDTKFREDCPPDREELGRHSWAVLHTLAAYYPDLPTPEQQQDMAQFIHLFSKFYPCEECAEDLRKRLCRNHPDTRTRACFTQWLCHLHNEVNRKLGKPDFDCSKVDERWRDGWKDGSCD
Numbers without * were called inactive; ? = inconclusive; / = not tested or not shown. Hits are enriched below; roughly 6.8% of the tested compounds scored in any of these assays.

SMILES | HSF1 activator | PHOSPHO1 inh | AI-2 QS modul | HSF1 inhib | core dimer inh | ALR H2O2 inh
O=C1CCCC2=C1C(c1ccco1)Nc1ccc3ccccc3c12 (stereo not drawn) | 31.2 | 8.5 | 12.8 | 16.1 | 71.3* | -1.3
O=C(NC(=S)NCc1ccccc1)c1ccc(Br)cc1 | -3.8 | / | 30.6 | 0.1 | -1.5 | 19.0
Cc1ccc(C)c(Sc2ccc(NC(=O)CCl)cc2)c1 | 74.6* | -4.0 | 39.4 | 31.7 | 8.0 | 86.2*
Cc1noc(C)c1CSCC(=O)Nc1nc2ccc(S(C)(=O)=O)cc2s1 | 32.4 | / | -72.2 | 6.5 | -4.1 | 97.4*
Cc1cc(NC(=O)c2ccc(S(=O)(=O)N3CCc4ccccc43)cc2)no1 | -2.4 | -15.4 | 12.3 | -4.2 | 72.3* | 4.5
O=C(CN1CCCN(S(=O)(=O)c2ccc(Br)s2)CC1)Nc1ccc(Cl)cc1 | 17.1 | 6.4 | 29.5 | 7.0 | 0.1 | 91.1*
Cc1cc(C(C#N)c2ccccc2F)n2ncnc2n1 (stereo not drawn) | 9.2 | 27.9 | 10.8 | -3.5 | -5.2 | 91.6*
COc1ccc(-c2nn(-c3ccccc3)cc2/C=C(/C#N)C(N)=O)cc1[N+](=O)[O-] | -21.2 | 1.1 | 12.5 | -14.3 | 46.9* | -3.3
Nc1ccc(N2CCN(c3ccc(Cl)c(Cl)c3)CC2)cc1 | 22.0 | -0.3 | 25.3 | -3.6 | -4.8 | 58.3
Cc1ccc(N2C(=O)[C@@H]3C(C(=O)C(c4ccccc4)c4ccccc4)=NN[C@@H]3C2=O)cc1 | 52.8* | 1.1 | -0.2 | 16.6 | 15.3 | -2.9
C=CCN(c1ccc(C(=O)NCCSc2ccccc2)cc1)S(C)(=O)=O | 34.7 | 29.0 | 21.5 | 27.9 | 6.2 | 19.6
O=C(CSc1nc2ccccc2o1)N/N=C/c1ccc(C(=O)O)cc1 | -10.1 | 32.2 | 12.1 | -1.3 | -2.5 | /
Cc1ccccc1C(=O)NNc1ccc(-c2csnn2)cc1 | 1.4 | 12.2 | 10.9 | -9.1 | 3.0 | /
CC(C)c1ccc(C(C)NCCS(=O)(=O)c2ccc(Cl)cc2)cc1 (stereo not drawn) | 3.3 | 72.6* | -5.2 | -1.4 | 0.5 | 0.4
COc1cc(/C=C/C2=NC(=O)C(C)(C)O2)ccc1O | -5.7 | 10.6 | 8.1 | -2.7 | -8.3 | 98.9*
COc1cc2c(cc1OC)C(C(=O)NC1CC1)C1c3ccccc3CCN1C2=O (stereo not drawn) | -67.9 | / | 15.0 | -61.0* | 2.2 | /
Cc1onc(-c2c(F)cccc2Cl)c1C(=O)NC1CC1 | 10.1 | 51.0 | 10.5 | -3.3 | -3.1 | -15.0
COc1ccc(C(=O)O/N=C(\N)c2ccccc2)cc1OC | 55.9* | 29.2 | 3.5 | 32.1 | 1.5 | -13.1
Cc1ccc(-c2cc(C(=O)Nc3ccc(S(=O)(=O)Nc4onc(C)c4C)cc3)c3ccccc3n2)cc1 | 12.6 | 43.8 | 29.0 | 4.8 | 20.6 | 97.8*
Cc1ccc(NC(=O)n2ncc3c(C)cccc32)cc1F | 61.0* | 29.9 | 9.3 | 30.9 | -5.5 | /
CN(C)c1ccc(C2Nc3ccccc3C(=O)N2CCCN2CCOCC2)cc1 (stereo not drawn) | -73.6 | 53.3 | 13.1 | -68.1* | -2.7 | 99.2*
O=C(CCCn1cc([N+](=O)[O-])cn1)Nc1ccc2c(c1)OCO2 | 5.7 | 40.5 | 9.6 | -4.9 | -3.8 | /
COc1cc(OC)cc(-c2nnc(Nc3nc4c(F)cccc4s3)o2)c1 | -19.7 | 0.6 | 22.3 | -11.4 | 6.2 | -2.8
CN(C)c1ccc(/C=C2\SC(N3CCCCC3)=NC2=O)cc1 | -62.5 | 25.3 | 22.6 | ? | -22.8 | 99.0*
CCOC(=O)C1(Cc2cccc(Cl)c2)CCCN(C(=O)c2ccco2)C1 (stereo not drawn) | 11.8 | 15.9 | 5.7 | -3.1 | 3.9 | -3.2
SMILES | HSF1 activator | PHOSPHO1 inh | AI-2 QS modul | HSF1 inhib | core dimer inh | ALR H2O2 inh
O=C(NCc1nnc(SCc2ccc(F)cc2)n1-c1ccccc1)C12CC3CC(CC(C3)C1)C2 | 62.1* | -6.0 | 18.0 | 31.2 | 6.3 | -39.7
O=C(CCCc1c[nH]c2ccccc12)NCc1cccs1 | 30.2 | 9.5 | -21.5 | 4.4 | -1.6 | 90.2*
COCCn1c(C)cc(C2=NNC(=NC3CC3)SC2)c1C | -66.8 | -7.7 | 14.2 | -63.6* | -6.2 | 96.9*
Cn1cc(Cl)c(C(=O)Nc2nc3ccc(Cl)cc3s2)n1 | 57.4* | -10.8 | 24.8 | 23.3 | -0.1 | -2.0
O=C(Nc1ccc(Br)c2ccccc12)c1ccc2ccccc2c1O | 2.2 | -18.7 | 14.3 | 0.5 | 45.7 | -7.3
FC(F)(F)Oc1ccc(Nc2nc3ccccc3o2)cc1 | 77.7* | 24.8 | 23.6 | 44.7 | 6.2 | -5.2
Cc1ccc(/C=N/NC(=O)c2ccncc2)cc1 | 32.8 | 13.5 | 38.2 | -3.3 | -1.8 | 1.1
CC(=O)n1nc(-c2ccncc2)nc1SCC(=O)Nc1cccc(Cl)c1 | 6.1 | 35.7 | 16.2 | 5.6 | -3.3 | /
Cc1noc(NS(=O)(=O)c2ccc(NC(=O)c3oc4ccc(Cl)cc4c3C)cc2)c1C | 6.5 | 19.0 | 7.3 | 0.8 | 14.3 | 98.2*
O=C(c1ccccn1)c1ccc2ccccc2n1 | 59.4* | -7.0 | 6.4 | 33.6 | -1.6 | -5.1
CCOC(=O)N1CCN(C(=O)C2CC(=O)N(c3ccc(C)cc3)C2)CC1 (stereo not drawn) | 3.0 | / | 24.5 | -4.6 | 1.0 | -15.1
O=[N+]([O-])c1cccc(-c2nc(-c3ccccn3)no2)c1 | 53.6* | 15.9 | 36.8 | 20.3 | 0.1 | -5.5
O=S(=O)(Cc1ccccc1)N(O)c1ccccc1 | -10.2 | 27.9 | 0.5 | 2.0 | -11.2 | 98.9*
CS(=O)(=O)NN1C(=O)c2ccccc2NC1c1cccc(O)c1 (stereo not drawn) | -10.7 | -12.7 | 8.6 | -7.7 | -5.4 | -0.1
CC(C(=O)NCc1ccccc1Cl)n1cc([N+](=O)[O-])cn1 (stereo not drawn) | -8.1 | / | / | -3.1 | 1.9 | -2.8
COc1cc(/C=C(\C#N)C(=O)NC(C)C)cc(Cl)c1O | 21.6 | 2.5 | 18.4 | 6.9 | -5.4 | 97.2*
COc1ccc(C(=O)NC(=S)NCc2ccccc2)cc1 | -13.4 | 62.2* | -3.5 | -7.7 | -5.4 | 33.2
CC1=CC(C)(C)NC(=S)N1c1ccc(C)c(C)c1 | -2.2 | 4.4 | 5.5 | -10.8 | -2.2 | -9.0
Cc1cccc(OCC(=O)N(C)c2c(N)n(Cc3ccccc3)c(=O)[nH]c2=O)c1C | / | / | / | / | / | -1.7
COc1cc(OC)cc(-c2n[nH]c(=S)n2-c2ccc3c(c2)OCCO3)c1 | 13.7 | 30.5 | 11.8 | 2.8 | -7.5 | 0.5
O=C(c1ccccc1)[C@@H]1[C@@H]2C(=O)N(c3ccc(F)cc3)C(=O)[C@@H]2C2CCCN21 (stereo partly drawn) | 23.6 | -136.5 | 25.6 | 5.4 | 3.8 | 2.7
CC1=NN(C(N)=S)C(=O)C1N=Nc1ccc(C)cc1C (stereo not drawn) | ? | 18.2 | 4.6 | 24.7 | -2.4 | 94.1*
